Measured values taken from ChEMBL document CHEMBL4330154, “Di- and heptavalent nicotinic analogues to interfere with α7 nicotinic acetylcholine receptors” (Bioorg Med Chem, 2019).

Tests used:
Type in all cases: cell-based
[1] = molecular target: T1, Neuronal acetylcholine receptor subunit alpha-7 (Homo sapiens, UniProt P36544); test: (§1) Antagonist activity at human alpha7 nAChR expressed in Xenopus laevis oocytes assessed as inhibition of ACh-induced inward current at -60 mV holding potential preincubated for 1 min followed by ACh addition by two-microelectrode voltage clamp assay
How it was run: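 Oocytes expressing human α7 mRNA were clamped at −60 mV on an automated TEVC rig, using electrodes of 50–60 MΩ filled with 1 M KCl/1 M ammonium acetate. The bath was OR2 (88 mM NaCl, 1 mM MgCl₂, 5 mM Hepes, pH 7.6). ACh 100 μM was applied three times with 4 min washes between. Each oocyte then got a 1 min compound preincubation followed by 100 μM ACh plus the same compound concentration. IC50 came from a Hill fit of the fractional current.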

[2] = molecular target: T1, Neuronal acetylcholine receptor subunit alpha-7; test: as §1, with “assay relative to 2-(2-(2-(2-(4-(5-(1-methylpyrrolidin-2-yl)pyridin-3-yl)-1H-1,2,3-triazol-1-yl)ethoxy)ethoxy)ethoxy)ethanol” for “assay”
[3] = molecular target: T1, Neuronal acetylcholine receptor subunit alpha-7; test: Antagonist activity at human alpha7 nAChR expressed in Xenopus laevis oocytes assessed as inhibition of ACh-induced inward current at -60 mV holding potential preincubated for 1 min followed by ACh addition by two-microelectrode voltage clamp assay relative to cyclodextrin reference compound
How it was run: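 Human α7 mRNA expressed in Xenopus oocytes; automated two-electrode voltage clamp at -60 mV holding, electrodes filled with 1 M KCl/1 M ammonium acetate; OR2 buffer (88 mM NaCl, 1 mM MgCl2, 5 mM Hepes, pH 7.6). Three 100 μM ACh applications spaced by 4 min washes; 1 min compound preincubation, then 100 μM ACh plus compound. IC50 from fit F = 1/[1+([X]/IC50)^nH].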

T1 sequence (P36544 whole entry): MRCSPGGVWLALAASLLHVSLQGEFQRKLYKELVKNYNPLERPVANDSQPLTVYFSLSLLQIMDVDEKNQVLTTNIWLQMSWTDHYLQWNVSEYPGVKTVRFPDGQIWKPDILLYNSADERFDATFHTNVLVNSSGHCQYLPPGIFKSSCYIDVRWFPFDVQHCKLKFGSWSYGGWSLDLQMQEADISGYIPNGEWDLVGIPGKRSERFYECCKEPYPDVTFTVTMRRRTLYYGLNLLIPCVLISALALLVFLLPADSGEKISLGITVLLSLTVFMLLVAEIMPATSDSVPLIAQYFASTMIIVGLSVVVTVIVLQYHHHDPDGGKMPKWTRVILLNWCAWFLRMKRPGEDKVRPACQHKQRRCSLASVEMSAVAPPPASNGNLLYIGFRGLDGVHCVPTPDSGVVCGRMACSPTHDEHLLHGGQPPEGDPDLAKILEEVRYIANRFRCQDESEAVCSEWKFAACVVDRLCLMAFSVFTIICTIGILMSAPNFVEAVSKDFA

fold change (FC) [3] | SMILES | IC50 [1] | inhibition [1] | fold change (FC) [2]
 | CN1CCCC1c1cncc(-c2cn(CCOCCOCCOCCOCCOCCOCCOCCn3cc(-c4cncc(C5CCCN5C)c4)nn3)nn2)c1 (configuration not stated) | 611 µM | Dose-dependent effect | 0.16
 | CN1CCCC1c1cncc(-c2cn(CCOCCOCCOCCn3cc(-c4cncc(C5CCCN5C)c4)nn3)nn2)c1 (configuration not stated) | 12 µM | Dose-dependent effect | 8.1
 | CN1CCCC1c1cncc(-c2cn(CCOCCOCCOCCOCCOCCOCCOCCOCCOCCOCCOCCOCCOCCOCCOCCOCCOCCOCCOCCn3cc(-c4cncc(C5CCCN5C)c4)nn3)nn2)c1 (configuration not stated) | 160 µM | Dose-dependent effect | 0.61
 | CN1CCCC1c1cncc(-c2cn(CCOCCOCCOCCO)nn2)c1 (configuration not stated) | 195 µM | Dose-dependent effect | 
 | CN1CCCC1c1cncc(-c2cn(CCOCCOCCOCCOCCOCCOCCOCCOCCOCCOCCOCCn3cc(-c4cncc(C5CCCN5C)c4)nn3)nn2)c1 (configuration not stated) | 300 µM | Dose-dependent effect | 0.32
0.14 | CN1CCCC1c1cncc(-c2cn(C[C@H]3O[C@@H]4O[C@H]5[C@H](O)[C@@H](O)[C@@H](O[C@H]6[C@H](O)[C@@H](O)[C@@H](O[C@H]7[C@H](O)[C@@H](O)[C@@H](O[C@H]8[C@H](O)[C@@H](O)[C@@H](O[C@H]9[C@H](O)[C@@H](O)[C@@H](O[C@H]%10[C@H](O)[C@@H](O)[C@@H](O[C@H]3[C@H](O)[C@H]4O)O[C@@H]%10Cn3cc(-c4cncc(C%10CCCN%10C)c4)nn3)O[C@@H]9Cn3cc(-c4cncc(C9CCCN9C)c4)nn3)O[C@@H]8Cn3cc(-c4cncc(C8CCCN8C)c4)nn3)O[C@@H]7Cn3cc(-c4cncc(C7CCCN7C)c4)nn3)O[C@@H]6Cn3cc(-c4cncc(C6CCCN6C)c4)nn3)O[C@@H]5Cn3cc(-c4cncc(C5CCCN5C)c4)nn3)nn2)c1 (some centres not stated) | 196 µM | Dose-dependent effect | 
 | CN1CCCC1c1cncc(-c2cn(C[C@H]3O[C@@H]4O[C@H]5[C@H](O)[C@@H](O)[C@@H](O[C@H]6[C@H](O)[C@@H](O)[C@@H](O[C@H]7[C@H](O)[C@@H](O)[C@@H](O[C@H]8[C@H](O)[C@@H](O)[C@@H](O[C@H]9[C@H](O)[C@@H](O)[C@@H](O[C@H]%10[C@H](O)[C@@H](O)[C@@H](O[C@H]3[C@H](O)[C@H]4O)O[C@@H]%10CO)O[C@@H]9CO)O[C@@H]8CO)O[C@@H]7CO)O[C@@H]6CO)O[C@@H]5CO)nn2)c1 (some centres not stated) | 56 µM | Dose-dependent effect | 
 | CN1CCCC1c1cncc(-c2cn(CCOCCOCCOCCOCCOCCOCCOCCOCCOCCOCCOCCOCCOCCOCCOCCOCCOCCOCCOCCOCCOCCOCCOCCOCCOCCOCCOCCn3cc(-c4cncc(C5CCCN5C)c4)nn3)nn2)c1 (configuration not stated) | 21 µM | Dose-dependent effect | 4.6
